From ChEMBL document CHEMBL5705890, “Antitumor activity of an allosteric inhibitor of centromere-associated protein-E” (Proc Natl Acad Sci U S A, 2010)

Columns and labels:
NCI-H2171 = assay: Anticancer activity against human NCI-H2171 cells assessed as cell doubling measured for 72 hrs by DAPI staining based analysis; assay type: functional
HT-1080 = assay: Anticancer activity against human HT-1080 cells assessed as cell growth inhibition measured after 72 hrs by DAPI staining based analysis; assay type: functional
Capan-2 = assay: Anticancer activity against human Capan-2 cells assessed as cell doubling measured for 72 hrs by DAPI staining based analysis; assay type: functional
MDA-MB-453 = assay: Anticancer activity against human MDA-MB-453 cells assessed as cell growth inhibition measured after 72 hrs by DAPI staining based analysis; assay type: functional
SW684 = assay: Anticancer activity against human SW684 cells assessed as cell doubling measured for 72 hrs by DAPI staining based analysis; assay type: functional
RPMI-2650 = assay: Anticancer activity against human RPMI-2650 cells assessed as cell growth inhibition measured after 72 hrs by DAPI staining based analysis; assay type: functional
SW1783 = assay: Anticancer activity against human SW1783 cells assessed as cell growth inhibition measured after 72 hrs by DAPI staining based analysis; assay type: functional
DBTRG-05MG = assay: Anticancer activity against human DBTRG-05MG cells assessed as cell growth inhibition measured after 72 hrs by DAPI staining based analysis; assay type: functional
Method in brief: (§1)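 Cells seeded, DAPI-stained DNA content of fixed cells read by imaging 24 h after seeding (T0), and again after a further 72 h exposure to a range of drug concentrations (T72). T72 values were normalized to T0. Curve fits gave the concentration producing 50% growth inhibition relative to T0 and Ymax (GI50).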

SW 954 = assay: Anticancer activity against human SW 954 cells assessed as cell doubling measured for 72 hrs by DAPI staining based analysis; assay type: functional
SK-MEL3 = assay: Anticancer activity against human SK-MEL3 cells assessed as cell doubling measured for 72 hrs by DAPI staining based analysis; assay type: functional
G-402 = assay: Anticancer activity against human G-402 cells assessed as cell growth inhibition measured after 72 hrs by DAPI staining based analysis; assay type: functional; method in brief: as §1
HT-1376 = assay: Anticancer activity against human HT-1376 cells assessed as cell growth inhibition measured after 72 hrs by DAPI staining based analysis; assay type: functional
[1] = Antitumor activity against human MV-522 cells in xenograft model assessed as tumor growth delay at 125 mg/kg relative to control; assay type: functional
[2] = target: Centromere-associated protein E (Homo sapiens, UniProt Q02224); assay: Uncompetitive binding affinity to C-terminal 6-his-tagged CENP-E (2 to 340 residues)(unknown origin) expressed in Escherichia coli BL21(DE3) assessed as apparent inhibition constant in presence of ATP; details: read-out: Ki(app)
SNU-398 = assay: Anticancer activity against human SNU-398 cells assessed as cell doubling measured for 72 hrs by DAPI staining based analysis; assay type: functional
SAOS-2 = assay: Anticancer activity against human SAOS-2 cells assessed as cell growth inhibition measured after 72 hrs by DAPI staining based analysis; assay type: functional
SF-295 = assay: Anticancer activity against human SF-295 cells assessed as cell growth inhibition measured after 72 hrs by DAPI staining based analysis; assay type: functional
CRO-AP2 = assay: Anticancer activity against human CRO-AP2 cells assessed as cell growth inhibition measured after 72 hrs by DAPI staining based analysis; assay type: functional; method in brief: as §1
DU-4475 = assay: Anticancer activity against human DU-4475 cells assessed as cell growth inhibition measured after 72 hrs by DAPI staining based analysis; assay type: functional; method in brief: as §1
A549 = assay: Anticancer activity against human A549 cells assessed as cell growth inhibition measured after 72 hrs by DAPI staining based analysis; assay type: functional
Method in brief: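 Cells were seeded and, after 24 h, DNA content was read as T0. Cells were then exposed to varying drug concentrations for a further 72 h (T72). Fixed cells were DAPI-stained and DNA content measured by automated imaging. T72 values were normalized to T0. GI50 is the concentration giving 50% growth inhibition between T0 and Ymax, obtained by curve fitting.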

CAL-62 = assay: Anticancer activity against human CAL-62 cells assessed as cell growth inhibition measured after 72 hrs by DAPI staining based analysis; assay type: functional
Method in brief: (§2)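 Cells were seeded, and DNA content at 24 h after seeding (T0) was read by imaging of fixed, DAPI-stained cells. Cells were then exposed to a range of drug concentrations for a further 72 h (T72) and DNA content was read again. T72 values were normalized to T0, and GI50 was taken from curve fits as the concentration giving 50% growth inhibition relative to T0 and Ymax.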

NCI-H1299 = assay: Anticancer activity against human NCI-H1299 cells assessed as cell growth inhibition measured after 72 hrs by DAPI staining based analysis; assay type: functional
HMCB cell line = assay: Anticancer activity against human HMCB cells assessed as cell growth inhibition measured after 72 hrs by DAPI staining based analysis; assay type: functional
NCI-H747 = assay: Anticancer activity against human NCI-H747 cells assessed as cell doubling measured for 72 hrs by DAPI staining based analysis; assay type: functional
MIA PaCa-2 = assay: Anticancer activity against human MIA PaCa-2 cells assessed as cell doubling measured for 72 hrs by DAPI staining based analysis; assay type: functional
UACC-257 = assay: Anticancer activity against human UACC-257 cells assessed as cell growth inhibition measured after 72 hrs by DAPI staining based analysis; assay type: functional
OVCAR-4 = assay: Anticancer activity against human OVCAR-4 cells assessed as cell growth inhibition measured after 72 hrs by DAPI staining based analysis; assay type: functional
WiDr = assay: Anticancer activity against human WiDr cells assessed as cell growth inhibition measured after 72 hrs by DAPI staining based analysis; assay type: functional
RD = assay: Anticancer activity against human RD cells assessed as cell doubling measured for 72 hrs by DAPI staining based analysis; assay type: functional
LNCaP = assay: Anticancer activity against human LNCaP cells assessed as cell growth inhibition measured after 72 hrs by DAPI staining based analysis; assay type: functional
SK-NEP-1 = assay: Anticancer activity against human SK-NEP-1 cells assessed as cell doubling measured for 72 hrs by DAPI staining based analysis; assay type: functional
[3] = target: Centromere-associated protein E (Mus musculus, UniProt Q6RT24); assay: Binding affinity to wild-type mouse CENP-E assessed as inhibition constant
HCC1143 = assay: Anticancer activity against human HCC1143 cells assessed as cell doubling measured for 72 hrs by DAPI staining based analysis; assay type: functional
COLO 205 = assay: Anticancer activity against human COLO 205 cells assessed as cell growth inhibition measured after 72 hrs by DAPI staining based analysis; assay type: functional; method in brief: as §2
HPAF-II = assay: Anticancer activity against human HPAF-II cells assessed as cell growth inhibition measured after 72 hrs by DAPI staining based analysis; assay type: functional
SK-LMS-1 = assay: Anticancer activity against human SK-LMS-1 cells assessed as cell doubling measured for 72 hrs by DAPI staining based analysis; assay type: functional
HOP-62 = assay: Anticancer activity against human HOP-62 cells assessed as cell doubling measured for 72 hrs by DAPI staining based analysis; assay type: functional
C-4-II = assay: Anticancer activity against human C-4-II cells assessed as cell doubling measured for 72 hrs by DAPI staining based analysis; assay type: functional
OVCAR-5 = assay: Anticancer activity against human OVCAR-5 cells assessed as cell growth inhibition measured after 72 hrs by DAPI staining based analysis; assay type: functional

Chain of Centromere-associated protein E (Mus musculus, UniProt Q6RT24) (Q6RT24 whole entry): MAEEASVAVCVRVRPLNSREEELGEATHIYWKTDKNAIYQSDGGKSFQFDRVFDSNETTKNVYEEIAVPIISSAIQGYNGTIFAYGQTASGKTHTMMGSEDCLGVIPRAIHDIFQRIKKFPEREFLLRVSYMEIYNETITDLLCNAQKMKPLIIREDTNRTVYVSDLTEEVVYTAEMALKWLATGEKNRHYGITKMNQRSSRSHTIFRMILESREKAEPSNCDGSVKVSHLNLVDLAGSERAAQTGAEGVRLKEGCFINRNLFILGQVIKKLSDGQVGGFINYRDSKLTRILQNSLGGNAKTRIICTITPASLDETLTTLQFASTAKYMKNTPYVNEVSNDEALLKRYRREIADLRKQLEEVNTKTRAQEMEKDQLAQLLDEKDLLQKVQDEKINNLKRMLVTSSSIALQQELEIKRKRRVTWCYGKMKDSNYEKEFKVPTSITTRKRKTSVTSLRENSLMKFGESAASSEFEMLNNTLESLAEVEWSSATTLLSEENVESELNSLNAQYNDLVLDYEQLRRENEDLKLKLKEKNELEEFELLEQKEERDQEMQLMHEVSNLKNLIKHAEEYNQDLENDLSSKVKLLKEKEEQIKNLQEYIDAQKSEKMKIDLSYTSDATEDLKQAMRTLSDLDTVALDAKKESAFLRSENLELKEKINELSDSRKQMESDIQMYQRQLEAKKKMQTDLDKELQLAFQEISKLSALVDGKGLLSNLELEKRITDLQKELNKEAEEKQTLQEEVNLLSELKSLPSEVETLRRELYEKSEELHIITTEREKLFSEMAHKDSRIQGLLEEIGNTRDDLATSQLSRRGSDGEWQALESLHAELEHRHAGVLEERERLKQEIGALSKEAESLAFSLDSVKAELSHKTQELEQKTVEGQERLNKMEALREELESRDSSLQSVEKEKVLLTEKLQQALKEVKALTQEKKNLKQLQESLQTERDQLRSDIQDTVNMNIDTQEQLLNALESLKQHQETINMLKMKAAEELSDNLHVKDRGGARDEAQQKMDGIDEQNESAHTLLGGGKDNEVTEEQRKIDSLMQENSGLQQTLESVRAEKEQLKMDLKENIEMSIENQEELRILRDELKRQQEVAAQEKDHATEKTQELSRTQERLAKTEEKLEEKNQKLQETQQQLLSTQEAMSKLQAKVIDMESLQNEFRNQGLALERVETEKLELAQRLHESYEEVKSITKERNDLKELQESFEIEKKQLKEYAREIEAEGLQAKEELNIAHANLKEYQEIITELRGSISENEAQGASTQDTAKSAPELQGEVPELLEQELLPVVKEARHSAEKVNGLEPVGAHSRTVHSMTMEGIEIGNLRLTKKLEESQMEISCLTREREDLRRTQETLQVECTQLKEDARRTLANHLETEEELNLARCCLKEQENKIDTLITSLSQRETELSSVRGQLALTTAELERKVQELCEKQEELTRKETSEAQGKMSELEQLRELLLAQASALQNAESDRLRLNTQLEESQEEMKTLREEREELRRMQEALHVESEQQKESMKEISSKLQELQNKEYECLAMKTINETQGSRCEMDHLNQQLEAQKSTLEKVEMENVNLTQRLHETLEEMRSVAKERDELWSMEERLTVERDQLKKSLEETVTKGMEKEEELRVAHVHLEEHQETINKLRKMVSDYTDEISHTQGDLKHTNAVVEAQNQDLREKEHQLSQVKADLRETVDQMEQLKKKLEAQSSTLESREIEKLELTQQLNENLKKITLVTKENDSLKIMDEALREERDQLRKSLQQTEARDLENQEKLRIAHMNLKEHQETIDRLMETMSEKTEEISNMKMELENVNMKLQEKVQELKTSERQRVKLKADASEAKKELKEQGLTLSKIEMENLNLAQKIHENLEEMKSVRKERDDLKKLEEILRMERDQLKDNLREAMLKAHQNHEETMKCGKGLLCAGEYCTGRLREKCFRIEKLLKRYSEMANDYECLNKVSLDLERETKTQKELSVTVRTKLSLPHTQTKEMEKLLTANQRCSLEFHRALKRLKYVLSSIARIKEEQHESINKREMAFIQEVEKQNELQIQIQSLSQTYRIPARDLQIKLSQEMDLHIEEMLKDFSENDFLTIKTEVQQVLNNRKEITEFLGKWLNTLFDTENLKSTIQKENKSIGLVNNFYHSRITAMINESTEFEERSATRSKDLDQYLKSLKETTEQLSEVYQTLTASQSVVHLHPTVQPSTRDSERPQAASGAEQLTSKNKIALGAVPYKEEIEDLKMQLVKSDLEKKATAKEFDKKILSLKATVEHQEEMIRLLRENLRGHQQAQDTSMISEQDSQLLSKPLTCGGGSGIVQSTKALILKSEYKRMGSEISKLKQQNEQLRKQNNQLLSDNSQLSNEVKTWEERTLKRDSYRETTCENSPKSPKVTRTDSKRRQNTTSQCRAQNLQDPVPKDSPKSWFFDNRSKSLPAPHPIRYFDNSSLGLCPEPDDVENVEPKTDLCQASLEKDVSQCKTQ
Chain of Centromere-associated protein E (Homo sapiens, UniProt Q02224) (Q02224 whole entry, the tested form may be a part): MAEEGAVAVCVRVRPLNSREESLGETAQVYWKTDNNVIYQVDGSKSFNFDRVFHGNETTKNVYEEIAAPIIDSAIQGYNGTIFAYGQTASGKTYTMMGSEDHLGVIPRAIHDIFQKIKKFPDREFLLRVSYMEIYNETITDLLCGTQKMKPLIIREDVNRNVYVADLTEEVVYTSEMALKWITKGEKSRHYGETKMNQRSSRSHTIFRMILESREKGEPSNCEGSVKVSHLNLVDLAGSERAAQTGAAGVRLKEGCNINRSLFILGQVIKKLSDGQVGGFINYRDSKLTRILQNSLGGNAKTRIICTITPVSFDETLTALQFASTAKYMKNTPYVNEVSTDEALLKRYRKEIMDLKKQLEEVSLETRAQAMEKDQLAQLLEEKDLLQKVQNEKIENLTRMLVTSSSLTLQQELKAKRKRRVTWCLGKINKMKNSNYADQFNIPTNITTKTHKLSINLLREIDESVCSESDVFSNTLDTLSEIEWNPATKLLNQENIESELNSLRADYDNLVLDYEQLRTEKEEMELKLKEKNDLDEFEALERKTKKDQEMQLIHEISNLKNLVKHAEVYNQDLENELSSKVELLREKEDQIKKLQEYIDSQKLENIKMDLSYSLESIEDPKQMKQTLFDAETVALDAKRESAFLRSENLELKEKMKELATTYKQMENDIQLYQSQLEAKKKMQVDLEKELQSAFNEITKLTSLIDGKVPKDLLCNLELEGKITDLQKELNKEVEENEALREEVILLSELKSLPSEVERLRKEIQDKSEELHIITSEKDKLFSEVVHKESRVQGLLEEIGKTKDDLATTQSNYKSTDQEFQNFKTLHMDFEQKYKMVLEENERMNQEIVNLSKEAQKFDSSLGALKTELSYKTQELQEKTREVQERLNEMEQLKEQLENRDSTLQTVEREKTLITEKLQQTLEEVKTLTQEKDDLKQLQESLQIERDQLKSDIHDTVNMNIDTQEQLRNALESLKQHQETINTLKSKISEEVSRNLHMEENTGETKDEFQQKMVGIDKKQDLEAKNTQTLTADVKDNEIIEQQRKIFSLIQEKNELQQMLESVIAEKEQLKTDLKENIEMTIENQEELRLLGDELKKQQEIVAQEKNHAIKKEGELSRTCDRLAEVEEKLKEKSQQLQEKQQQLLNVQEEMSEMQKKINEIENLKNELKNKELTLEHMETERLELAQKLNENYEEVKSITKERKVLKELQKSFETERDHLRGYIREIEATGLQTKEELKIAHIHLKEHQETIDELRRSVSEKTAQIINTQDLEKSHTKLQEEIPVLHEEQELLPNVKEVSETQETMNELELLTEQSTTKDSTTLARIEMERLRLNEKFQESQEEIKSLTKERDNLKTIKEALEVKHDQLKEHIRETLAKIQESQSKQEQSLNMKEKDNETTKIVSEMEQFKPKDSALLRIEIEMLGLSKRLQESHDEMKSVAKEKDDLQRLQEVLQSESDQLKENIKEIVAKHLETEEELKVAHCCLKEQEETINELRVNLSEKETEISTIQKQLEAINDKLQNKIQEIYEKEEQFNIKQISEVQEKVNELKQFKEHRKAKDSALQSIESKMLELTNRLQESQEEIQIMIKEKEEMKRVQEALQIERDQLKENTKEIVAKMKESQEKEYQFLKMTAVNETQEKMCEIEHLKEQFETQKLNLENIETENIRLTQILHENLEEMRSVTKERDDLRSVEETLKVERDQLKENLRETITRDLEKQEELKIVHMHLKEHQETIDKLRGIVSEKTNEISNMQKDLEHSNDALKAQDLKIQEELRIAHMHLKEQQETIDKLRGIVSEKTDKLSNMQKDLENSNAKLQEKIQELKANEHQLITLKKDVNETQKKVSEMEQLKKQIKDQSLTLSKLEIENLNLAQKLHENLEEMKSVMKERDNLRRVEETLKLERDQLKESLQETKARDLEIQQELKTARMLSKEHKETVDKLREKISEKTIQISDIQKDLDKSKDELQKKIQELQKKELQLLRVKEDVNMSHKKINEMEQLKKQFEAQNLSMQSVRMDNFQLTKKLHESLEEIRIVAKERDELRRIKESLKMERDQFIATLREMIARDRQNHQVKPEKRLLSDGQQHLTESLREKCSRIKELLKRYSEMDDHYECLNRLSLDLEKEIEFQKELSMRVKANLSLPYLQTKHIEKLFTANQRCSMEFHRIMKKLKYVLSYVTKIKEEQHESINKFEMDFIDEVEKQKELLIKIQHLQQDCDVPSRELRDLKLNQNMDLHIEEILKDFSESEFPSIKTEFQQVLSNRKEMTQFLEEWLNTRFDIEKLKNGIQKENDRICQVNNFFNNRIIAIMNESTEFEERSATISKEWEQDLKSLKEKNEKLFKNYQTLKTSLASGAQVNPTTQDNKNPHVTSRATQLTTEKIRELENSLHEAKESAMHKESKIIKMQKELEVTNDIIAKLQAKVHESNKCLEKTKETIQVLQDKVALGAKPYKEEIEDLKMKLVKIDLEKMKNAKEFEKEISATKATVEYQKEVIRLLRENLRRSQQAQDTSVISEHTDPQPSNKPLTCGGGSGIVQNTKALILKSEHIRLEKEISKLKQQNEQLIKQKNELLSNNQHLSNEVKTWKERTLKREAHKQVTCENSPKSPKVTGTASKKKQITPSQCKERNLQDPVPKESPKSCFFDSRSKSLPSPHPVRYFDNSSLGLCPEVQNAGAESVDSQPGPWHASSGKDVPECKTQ

CC(C)Oc1ccc(C(=O)N[C@H](CNC(=O)CN(C)C)Cc2ccc(-c3cn4cccc([C@H](C)O)c4n3)cc2)cc1Cl [GSK-923295A]
Activity (NCI-H2171): 1.39
GI50 (HT-1080): 24 nM
Activity (Capan-2): 1.89
GI50 (MDA-MB-453): 27 nM
Activity (SW684): 1.13
GI50 (RPMI-2650): 36 nM
GI50 (SW1783): 34 nM
GI50 (DBTRG-05MG): 17 nM
Activity (SW 954): 1.62
Activity (SK-MEL3): 1.11
GI50 (G-402): 31 nM
GI50 (HT-1376): 33 nM
Activity [1]: 104%
Ki [2]: 3.2 nM
Activity (SNU-398): 2.53
GI50 (SAOS-2): 41 nM
GI50 (SF-295): 35 nM
GI50 (CRO-AP2): 51 nM
GI50 (DU-4475): 147 nM
GI50 (A549): 21 nM
GI50 (CAL-62): 30 nM
GI50 (NCI-H1299): 52 nM
GI50 (HMCB cell line): 25 nM
Activity (NCI-H747): 2.19
Activity (MIA PaCa-2): 3.72
GI50 (UACC-257): 32 nM
GI50 (OVCAR-4): 30 nM
GI50 (WiDr): 18 nM
Activity (RD): 2.56
GI50 (LNCaP): 76 nM
Activity (SK-NEP-1): 1.74
Ki [3]: 67 nM
Activity (HCC1143): 1.89
GI50 (COLO 205): 25 nM
GI50 (HPAF-II): 5.03 µM
Activity (SK-LMS-1): 2.84
Activity (HOP-62): 1.82
Activity (C-4-II): 2.42
GI50 (OVCAR-5): 34 nM
